By EC50 is commonly meant the concentration needed to bring the measured effect to its halfway point.

This is an account of results in ChEMBL document CHEMBL3792314, “Synthesis, characterization and biological evaluation of benzothiazoles and tetrahydrobenzothiazoles bearing urea or thiourea moieties as vasorelaxants and inhibitors of the insulin releasing process” (Eur J Med Chem, 2016).

Bounds are passed on as bounds.

Experiment [1] relates to Thoracic aorta. In words: Vasorelaxant activity in Wistar rat endothelium-intact thoracic aortic rings assessed relaxation of 30 mM KCl-induced contraction. The format is functional. An outline of the steps:
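Endothelium-intact thoracic aortic rings from female Wistar rats (180–220 g), equilibrated 75 min under 1.8–2.0 g tension, pH 7.4, isometric force transducer. After stable 30 mM KCl plateau (about 15 min), cumulative addition at 1, 10, 30, 50, 100 µM, or 0.1–100 µM for some compounds. EC50 = concentration giving 50% relaxation; mean ± SEM of 4–6 experiments.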

Experiment [2] is described as follows: Inhibition of glucose-induced insulin secretion from Wistar rat pancreatic islets assessed as residual insulin release at 50 uM after 90 mins by radioimmunological assay. The experiment is classed as functional, Pancreatic islet. In outline: (§1)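 Islets from adult fed Wistar rats, groups of 10 from the same batch. Preincubated 30 min at 37°C in bicarbonate salt medium with 2.8 mM glucose and 0.5% dialysed albumin, gassed O2/CO2 95:5. Then incubated 90 min at 37°C with 16.7 mM glucose plus compound. Insulin measured by radioimmunoassay against rat insulin standard. Residual secretion expressed as % of drug-free 16.7 mM glucose control.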

The nature of experiment [3]: Inhibition of glucose-induced insulin secretion from Wistar rat pancreatic islets assessed as residual insulin release at 10 uM after 90 mins by radioimmunological assay. The format is functional, Pancreatic islet. In outline:
as §1

The test system of experiment [4] is Thoracic aorta. In words: Vasorelaxant activity in Wistar rat endothelium-denuded thoracic aortic rings assessed relaxation of 30 mM KCl-induced contraction. The experiment is classed as functional.
The subject of experiment [5] is Thoracic aorta. In words: Vasorelaxant activity in Wistar rat thoracic aortic rings assessed relaxation of 30 mM KCl-induced contraction in presence of KATP channel blocker glibenclamide. The experiment is classed as functional. An outline of the steps: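 Female Wistar rat thoracic aorta rings under 1.8–2.0 g resting tension, pH 7.4. Glibenclamide 10 μM present continuously in bath. Contraction by 30 mM KCl, then cumulative compound addition. EC50 = concentration relaxing the KCl contraction by 50%. Mean ± SEM, n = 3–5.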

Experiment [6] relates to Thoracic aorta. The experiment is described as follows: Vasorelaxant activity in Wistar rat thoracic aortic rings assessed relaxation of 80 mM KCl-induced contraction. The format is functional. An outline of the steps:
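Female Wistar rat (180–220 g) thoracic aortic rings equilibrated 75 min at 1.8–2.0 g tension, pH 7.4. Depolarized with 80 mM KCl, then compounds added cumulatively. EC50 = concentration giving 50% relaxation of the 80 mM KCl contraction. Mean ± SEM, n = 4–5.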

Experiment [7] can be described thus: Inhibition of glucose-induced insulin secretion from Wistar rat pancreatic islets assessed as residual insulin release at 1 uM after 90 mins by radioimmunological assay. The experiment is classed as functional, Pancreatic islet. An outline of the steps: as §1

On to `O=C(Nc1nc2ccccc2s1)Nc1ccc(C(F)(F)F)cc1Cl`, for which, in the experiment with Thoracic aorta [1], the EC50 was greater than 100 µM.
In turn, `O=C(Nc1nc2ccc(Br)cc2s1)Nc1ccc(C(F)(F)F)cc1Cl` registered an EC50 in the experiment on Thoracic aorta [1] greater than 100 µM.
As to `CC(C)(C)NC(=O)Nc1nc2ccc(Br)cc2s1`, the Activity in experiment [2] worked out at 15.89%. In addition, the EC50 in the experiment with Thoracic aorta [1] came out at 13 µM; with Thoracic aorta [4], 12.1 µM; in the experiment on Thoracic aorta [5] it was 23.3 µM; in the experiment on Thoracic aorta [6] it was 26.9 µM. The “Residual insulin secretion (% of glucose control)” value in experiment [3] came to 77.97%.
In the experiment on Thoracic aorta [1], `Cc1ccc2nc(NC(=O)NC(C)C)sc2c1` returned an EC50 of 18.5 µM.
On the same count and under the same terms, for `CC(C)(C)NC(=O)Nc1nc2c(s1)CCCC2` the value was 75.2 µM; for `O=C(Nc1ccc(Cl)cc1)Nc1nc2c(s1)CCCC2`, greater than 100 µM; for `CCc1ccc2nc(NC(=O)NCc3ccccc3)sc2c1`, greater than 100 µM.
Consider `O=C(NCc1ccccc1)Nc1nc2ccc(Br)cc2s1`, for which the Activity in experiment [2] is 17.85%. The compound further returned an EC50 with Thoracic aorta [1] of 64.2 µM. In addition, the “Residual insulin secretion (% of glucose control)” value in experiment [3] is recorded as 82.97%.
As to `CC(C)NC(=O)Nc1nc2ccc([N+](=O)[O-])cc2s1`, the Activity in experiment [2] came to 8.52%. For the same compound, the EC50 with Thoracic aorta [1] came out at 15.7 µM; in the experiment on Thoracic aorta [4] it was 17.8 µM; with Thoracic aorta [6], 36.4 µM. In experiment [3], the “Residual insulin secretion (% of glucose control)” value was determined as 62.03%.
For `CC(C)(C)NC(=O)Nc1nc2ccc([N+](=O)[O-])cc2s1`, in experiment [2], the Activity stood at 11.77%. In addition, the “Residual insulin release (% of control)” value in experiment [7] was determined as 83.52%. Moreover, the EC50 in the experiment on Thoracic aorta [1] was 10.8 µM; in the experiment on Thoracic aorta [4] it was 14.8 µM; in the experiment on Thoracic aorta [5], 19.5 µM; in the experiment with Thoracic aorta [6], 31 µM. The “Residual insulin secretion (% of glucose control)” value in experiment [3] came to 30.98%.
Compound `N#Cc1ccc(NC(=S)Nc2nc3c(s2)CCCC3)cc1` had an EC50 in the experiment on Thoracic aorta [1] greater than 100 µM.
With `CCCCCNC(=O)Nc1nc2ccc([N+](=O)[O-])cc2s1`, the EC50 turned out to be 2.11 µM in the experiment with Thoracic aorta [1], 4.75 µM in the experiment with Thoracic aorta [4], 19.6 µM with Thoracic aorta [5] and 14.2 µM in the experiment with Thoracic aorta [6].
On to `CCc1ccc2nc(NC(=S)NCc3ccccc3)sc2c1`, for which the EC50 in the experiment on Thoracic aorta [1] is greater than 100 µM.
Still for that read-out and setting: the value for `Cc1ccc2nc(NC(=S)NCc3ccccc3)sc2c1` was greater than 100 µM; that for `CCc1ccc2nc(NC(=O)Nc3ccc(C(F)(F)F)cc3Cl)sc2c1` was greater than 100 µM.
Still for that read-out and setting: for `CCc1ccc2nc(NC(=O)NC(C)C)sc2c1` the value was 24.4 µM; for `Cc1ccc2nc(NC(=S)NC3CCCCC3)sc2c1`, 52.1 µM; for `CC(C)NC(=O)Nc1nc2c(s1)CCCC2`, 47.6 µM.
On the same count and under the same terms, the value for `O=C(Nc1nc2ccc([N+](=O)[O-])cc2s1)Nc1ccc(C(F)(F)F)cc1Cl` was 54.3 µM; that for `CC(C)NC(=O)Nc1nc2ccc(Br)cc2s1` was 22.8 µM.
`CC(C)NC(=S)Nc1nc2c(s1)CCCC2` gave an EC50 with Thoracic aorta [1] greater than 100 µM.
Take `O=[N+]([O-])c1cccc(NC(=S)Nc2nc3c(s2)CCCC3)c1`: the EC50 in the experiment with Thoracic aorta [1] was greater than 100 µM.
As to `N#Cc1ccc(NC(=O)Nc2nc3ccc(Br)cc3s2)cc1`, the Activity in experiment [2] was 10.68%. In experiment [7], the “Residual insulin release (% of control)” value is on record as 60.5%. In the experiment with Thoracic aorta [1], this compound yielded an EC50 greater than 100 µM. Moreover, the “Residual insulin secretion (% of glucose control)” value in experiment [3] came to 11.03%.
In the experiment on Thoracic aorta [1], `CCCCCNC(=O)Nc1nc2ccc(C#N)cc2s1` had an EC50 of 14.8 µM.
As to `CC(C)(C)NC(=O)Nc1nc2ccc(C#N)cc2s1`, the EC50 turned out to be 2.78 µM with Thoracic aorta [1], 4.66 µM with Thoracic aorta [4], 15.6 µM with Thoracic aorta [5] and 15 µM in the experiment with Thoracic aorta [6].
`CCc1ccc2nc(NC(=S)Nc3cccc([N+](=O)[O-])c3)sc2c1`: the half-maximal effective concentration (EC50) in the experiment with Thoracic aorta [1] was greater than 100 µM.
Still for that read-out and setting: the value for `CCc1ccc2nc(NC(=O)NC(C)(C)C)sc2c1` was 25.3 µM; that for `N#Cc1ccc(NC(=O)Nc2nc3c(s2)CCCC3)cc1` was greater than 100 µM.
As to `CC(C)NC(=O)Nc1nc2ccccc2s1`, the EC50 with Thoracic aorta [1] was 35.5 µM.
`O=C(Nc1ccc(Cl)c(C(F)(F)F)c1)Nc1nc2c(s1)CCCC2` displayed an EC50 with Thoracic aorta [1] greater than 100 µM.
Consider `CC1=Nc2ccc(Cl)cc2S(=O)(=O)N1` [DIAZOXIDE], for which, in experiment [2], the Activity is reported as 26.7%. For the same compound, the “Residual insulin release (% of control)” value in experiment [7] is listed as 87.5%. The EC50 in the experiment with Thoracic aorta [1] was 23.7 µM; with Thoracic aorta [4] it was 23.2 µM; in the experiment with Thoracic aorta [5], greater than 100 µM; in the experiment on Thoracic aorta [6], greater than 100 µM. For the same compound, the “Residual insulin secretion (% of glucose control)” value in experiment [3] worked out at 73.9%.
`CC(N/C(=N\C#N)Nc1ccncc1)C(C)(C)C` (stereo not drawn) [PINACIDIL ANHYDROUS]: the Activity in experiment [2] was determined as 88.8%. For the same compound, the “Residual insulin release (% of control)” value in experiment [7] stood at 97.7%. The half-maximal effective concentration (EC50) in the experiment on Thoracic aorta [1] amounted to 0.39 µM; in the experiment with Thoracic aorta [5], 8.02 µM; with Thoracic aorta [6], 92.1 µM.
